Sampled rows, rich in hits. Any-hit rate of the full collection: about 1.5%.
Cneo AK release: Cryptococcus neoformans lysis via adenylate kinase release | AID 651654 | C. neoformans lysis, adenylate kinase release luminescence, 4 h; normalised: neutral wells 0, clomiphene wells 100 | lysis activity, % at 15 µM | 360,000 tested, 0.2% active;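 active means mean lysis activity across replicates of at least 80%, whatever share of replicates individually reach that level; inactive means mean lysis activity below 80%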
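Material – Cryptococcus neoformans yeast cells · Quantity – 5 × 10^6 yeast cells/mL · Buffer or medium – YPD medium · Compound – single dose · Timing – 4 h static compound exposure, 37 °C, read 1 h post-reagent · Signal – adenylate kinase release luminescence · Read-out basis – lysis from increased AK signal · Benchmarks – Clomiphene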
Statin myotox sup: protects C2C12 myotubes from simvastatin toxicity. ATP luminescence, 48 h; scaled: DMSO 0, geranylgeraniol control 100. rescue of ATP level, % at 7.49 µM. 330,000 tested, 0.78% active;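 active means mean ATP rescue above about 67%, or every replicate alone reaching that limit, limit read from the data, passing the limit was not always enough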;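 further: myotubes were challenged with 10 µM simvastatin during compound exposure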
SUMO Mot1 rescue: SUMOylation pathway inhibition by Mot1-301 growth rescue; AID 2716; growth rescue, % at 18.8 µM; S. cerevisiae Mot1-301 growth rescue, ATP luminescence, 38.5C; percent above DMSO median, 100 means doubled; 320,000 tested, 1% active;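 active means every valid replicate shows activation above 250% relative to neutral control wells; inactive means the rest, any valid replicate at or below 250%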
A number is an active result; i = inactive; nt = no result given.

SMILES | Cneo AK release | Statin myotox sup | SUMO Mot1 rescue
COC(=O)CC1(Cc2ccccc2)C(=O)NC(=O)NC1=O | i | i | i
CSc1ncc(CN2CCCC(C(=O)c3ccccc3SC)C2)cn1 (centres undefined) | i | nt | i
CCN1[C@@H]2c3ccc(-c4cccc(OC)c4)c(=O)n3C[C@H]1[C@H](CO)[C@H]2C(=O)OC | i | i | nt
CC=Cc1ccc2n(c1=O)C[C@H]1[C@H](CO)[C@@H](C(=O)OC)[C@@H]2N1S(=O)(=O)c1ccccc1C (mixture of isomers) | i | i | nt
CC(=O)OC1(Cc2ccccc2)CN2CCC1c1ccccc12 (centres undefined) | i | 114 | nt
COc1cccc(-c2ccc([C@@H]3[C@H]4CN(C(=O)Cc5ccncc5)CCCCN4[C@H]3CO)cc2)c1 | i | nt | nt
Oc1ccc(-[n+]2c(-c3ccccc3)cc(-c3ccccc3)cc2-c2ccccc2)cc1 | i | i | i
CCc1nc2ccccc2c(=O)n1-c1ccc2ccccc2c1 | i | 123 | i
COC(=O)C[C@@H]1CC[C@H]2NC[C@@H](O)COC[C@@H]2O1 | i | i | nt
CC12CN3CN(C1)CC(c1ccccc1)(C3)C2=O | nt | 102 | i
CCN1[C@@H]2Cn3c(ccc(-c4ccc(OC)cc4)c3=O)[C@H]1[C@@H](C(=O)OC)[C@@H]2CO | i | i | nt
CCCN1[C@@H]2c3ccc(-c4ccc(OC)cc4)c(=O)n3C[C@H]1[C@H](CO)[C@H]2C(=O)OC | i | i | nt
C[CH2][Hg][S]c1ccccc1C(=O)O | i | i | 355
Cc1nc2ccc(Cl)cn2c1P(=S)(N1CCOCC1)N1CCOCC1 | i | 93 | i
CC(=O)OC1(C)CC(C)C(=O)C(C(O)CC2CC(=O)NC(=O)C2)C1 (centres undefined) | 98 | 83 | nt
CCCN1[C@@H]2Cn3c(ccc(-c4ccccc4)c3=O)[C@H]1[C@@H](C(=O)OC)[C@@H]2CO | i | i | nt
CC(=O)OC1(c2ccc(C)cc2)CN2CCC1c1ccccc12 (centres undefined) | nt | i | i
COC(=O)[C@@H]1[C@@H](CO)[C@@H]2Cn3c(ccc(-c4ccccc4)c3=O)[C@H]1N2CC1CC1 | i | i | nt
COc1ccc(OCC(=O)N2CCN(Cc3ccc(SC)cc3)CC2)cc1 | i | i | 262
COc1ccc(-c2ccc([C@@H]3[C@@H](CO)N4CCCCN(C(=O)Cc5ccccc5)C[C@H]34)cc2)cc1 | i | nt | nt
COC(=O)[C@@H]1[C@@H](CO)[C@@H]2Cn3c(ccc(C4=CCCC4)c3=O)[C@H]1N2Cc1ccccn1 | i | i | nt
OC1C2CN3CN(C2)CC1(c1ccccc1)C3 (centres undefined) | i | i | nt
COC(=O)C1=C(c2ccc(F)cc2OCc2ccccc2)C[C@@H]2CC[C@H]1N2C(=O)NCc1cccc(OC)c1 | i | i | i
COc1ccc(CC(=O)N2CCN(C)CC2)cc1 | i | i | nt
O=C(Cc1ccccc1)N1CCCCN2[C@H](C1)[C@H](c1ccc(C#Cc3ccccc3)cc1)[C@@H]2CO | i | nt | nt
SMILES | Cneo AK release | Statin myotox sup | SUMO Mot1 rescue
COC(=O)C1=C(c2ccc(OC(F)(F)F)cc2)C[C@@H]2CC[C@H]1N2C(=O)NCCOc1ccc(OC)cc1 | i | 128 | i
CN(C)c1ccc(/C=C2/C(=O)NC(=O)N(Cc3ccco3)C2=O)cc1 | i | i | 383
COC(=O)[C@@H]1[C@@H](CO)[C@@H]2Cn3c(ccc(-c4ccccc4OC)c3=O)[C@H]1N2Cc1ccccc1 | i | i | nt
CSc1ccc(C(=O)C2CCCN(Cc3cnc(SC)nc3)C2)cc1 (centres undefined) | i | i | 305
CCN(CC)c1ccc(/C=C2/C(=O)NC(=O)N(Cc3ccco3)C2=O)cc1 | nt | i | i
O=C(Cc1ccccn1)N1CCCCN2[C@H](CO)[C@H](c3ccc(-c4ccccc4F)cc3)[C@@H]2C1 | i | i | nt
O=C(O)[C@H]1[C@H](CO)[C@H]2Cn3c(ccc(-c4cccc(F)c4)c3=O)[C@@H]1N2CCc1ccccc1 | i | i | nt
Oc1ccccc1-[n+]1c(-c2ccccc2)cc(-c2ccccc2)c(O)c1-c1ccccc1 | i | i | 366
COC(=O)C1=C(c2ccc(F)cc2OCc2ccccc2)C[C@@H]2CC[C@H]1N2C(=O)NCc1ccc(N(C)C)cc1 | i | i | i
OC(CN1CC=C(c2ccccc2)CC1)c1ccccc1 (centres undefined) | i | 84 | i
CCCc1nc2ccccc2c(=O)n1-c1ccc(OC)cc1 | i | i | i
COC(=O)[C@H]1[C@H](CO)[C@H]2Cn3c(cccc3=O)[C@@H]1N2C(=O)C1CCC1 | i | i | nt
CC=Cc1ccc2n(c1=O)C[C@@H]1[C@@H](CO)[C@H](C(=O)OC)[C@H]2N1S(=O)(=O)c1ccccc1C (mixture of isomers) | i | i | nt
COC(=O)C1=C(c2ccc(F)cc2OCc2ccccc2)C[C@@H]2CC[C@H]1N2C(=O)NCc1ccc(OC)cc1 | i | 84 | i
COc1ccc(OCC(=O)N2CCN(Cc3ccc4c(c3)OCO4)CC2)cc1 | i | i | i
Nc1c(C(=O)NCc2ccco2)c2nc3ccccc3nc2n1Cc1ccccc1 | nt | nt | i
CC=Cc1ccc2n(c1=O)C[C@@H]1[C@@H](CO)[C@H](C(=O)OC)[C@H]2N1CC1CCOCC1 (mixture of isomers) | i | i | nt
CCCCC1(CN2CCCC2=O)C(=O)NC(=O)NC1=O | i | 106 | nt
N#Cc1cccc(-c2ccc([C@H]3[C@H](CO)N4CCCCN(C(=O)Cc5cccnc5)C[C@@H]34)cc2)c1 | i | i | nt
CC(C)COC(=O)c1ccccc1C(=O)OCC(C)C | i | i | i
CCC1(Oc2ccccc2)C(=O)NC(=O)NC1=O | i | 108 | nt
CCCCC1(CCO)C(=O)NC(=S)NC1=O | i | i | nt
C[C@@H]1C[C@@H]([C@H](O)CC2CC(=O)NC(=O)C2)C(=O)[C@@H](C)C1 | i | 173 | i
O=C(Cc1cccnc1)N1CCCCN2[C@@H](CO)[C@H](c3ccc(C#CC4CC4)cc3)[C@@H]2C1 | i | nt | nt
COC(=O)[C@@H]1[C@@H](CO)[C@@H]2Cn3c(ccc(C4=CCCCC4)c3=O)[C@H]1N2C(=O)CC1CC1 | i | i | nt
SMILES | Cneo AK release | Statin myotox sup | SUMO Mot1 rescue
Cc1cccnc1-n1c(-c2ccco2)nc2ccccc2c1=O | i | i | i
COC(=O)C1=C(c2ccc(OC(F)(F)F)cc2)C[C@@H]2CC[C@H]1N2C(=O)NCCNC(C)=O | i | i | i
COCC(=O)N1[C@@H]2c3ccc(C4=CCCC4)c(=O)n3C[C@H]1[C@H](CO)[C@H]2C(=O)OC | i | i | nt
COc1ccc(CC2NCC(O)C2OC(C)=O)cc1 (centres undefined) | i | 114 | nt
Cn1ccnc1P(=S)(c1nccn1C)N1CCOCC1 | i | i | i
O=C(Cc1cccnc1)N1CCCCN2[C@H](C1)[C@@H](c1ccc(/C=C/c3ccccc3)cc1)[C@@H]2CO | i | nt | nt
OC(COCc1ccc(Cl)cc1)CN1CC=C(c2ccccc2)CC1 (centres undefined) | i | i | i
COc1ccc(Cn2c(N)c(C(=O)NCc3ccco3)c3nc4ccccc4nc32)cc1 | i | 74 | i
COC(=O)C1=C(c2ccc(F)cc2OCc2ccccc2)C[C@@H]2CC[C@H]1N2C(=O)NCc1ccc(Br)cc1 | i | 76 | i
O=c1c2ccccc2nc(-c2ccco2)n1-c1ccccn1 | i | 120 | i
